Screening data from PubChem BioAssay.
p97 ATPase inh: human p97 ATPase inhibition; P55072; recombinant p97 ATPase, Kinase-Glo ATP luminescence, 3 h; inhibition, % at 8 µM; hit rate 0.42% among 220,000; AID 1481; in the data active = inhibition above about 15%;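 also: 0% = DMSO vehicle and 100% = wells lacking enzyme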
PERK inh: blocks human PERK kinase; hit rate 0.17% among 220,000; inhibition, % at 5.6 µM; Q9NZJ5; CHO PERK-DD fusion, SEAP luminescence translation reporter; AID 1416;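 active = inhibition above the mean inhibition of all tested compounds plus 3 SD, set separately per screening campaign, cut at about 2.9% in these data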;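 also: PERK kinase domain activated by AP20187 dimerizer at 100 nM; 0% = DMSO with dimerizer and 100% = rapamycin at 8.4 µM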
Hck-Nef inh: inhibitors of human Hck kinase activated by Nef. hit rate 0.68% among 220,000. Recombinant Hck-YEEI plus Nef, Z-Lyte FRET kinase assay. inhibition, % at 20 µM. P08631;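 active = Hck-Nef kinase inhibition above about 50%, limit read from the data; inactive = inhibition below that limit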;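 also: 0% = DMSO with Hck plus Nef and 100% = Hck alone without Nef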
14-3-3 Bad PPI: disrupts binding of bovine 14-3-3 zeta to phospho-Bad peptide. hit rate 0.71% among 220,000. TR-FRET 14-3-3zeta/Dy647-pBad peptide displacement, 1 h. inhibition, % at 21.7 µM. P63103;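 active = inhibition above about 70%, limit read from the data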;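 also: 0% = full 14-3-3 plus peptide FRET controls and 100% = background without 14-3-3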
Calb biofilm kill: mixture kills Candida albicans biofilm cells. C. albicans biofilm persisters + clotrimazole, fluorescence viability; primary screen in compound mixtures of four per well. hit rate 0.02% among 120,000. inhibition, % at 7.6 µM;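 active = inhibition above 30.3% in the primary screen of four-compound pools, then above 30% when the compound was retested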;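 also: compounds exposed to preformed 24 h biofilms for 48 h; 0% = untreated biofilm control and 100% = clotrimazole plus chlorhexidine kill blank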
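Assay system: C. albicans biofilms / Medium: RPMI/MOPS medium, pH 7.0 / Schedule: biofilm formation 24 h, compound exposure 48 h, 37 °C / Measured by: Alamar Blue fluorescence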
eIF4E 4G PPI: eIF4E/eIF4G interaction inhibition in translation initiation; P63073+Q04637; TR-FRET eIF4E-eIF4GI(517-606) binding, 2 h; inhibition, % at 21.7 µM; hit rate 0.37% among 220,000;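 active = inhibition above about 30%, limit read from the data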;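 also: 0% = full FRET control wells and 100% = background wells lacking eIF4GI fragment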
Active calls of the source: *. A selection: hits, their analogues and other compounds. The true share with any hit is near 2.2%.

`Cc1ccc(S(=O)(=O)NCCC(=O)Oc2ccc3ccc(=O)oc3c2)cc1` gave p97 ATPase inh 5, PERK inh 1, Hck-Nef inh 93*, 14-3-3 Bad PPI 3, Calb biofilm kill 27 and eIF4E 4G PPI -5.
`FC(F)(F)c1ccccc1-n1c(CN2CCCCC2)n[nH]c1=S` gave p97 ATPase inh 3, PERK inh 1, Hck-Nef inh 16, 14-3-3 Bad PPI 0, Calb biofilm kill 20 and eIF4E 4G PPI 85*.
For Cc1cc(/C=C2\C(=N)N3N=C(c4ccco4)SC3=NC2=O)c(C)n1Cc1ccccc1 the results were p97 ATPase inh 6, PERK inh 0, Hck-Nef inh 31, 14-3-3 Bad PPI -10, Calb biofilm kill 14 and eIF4E 4G PPI -2.
`CCCc1cc(C(=O)Nc2cc(Br)ccc2O)no1` gave p97 ATPase inh 4, PERK inh 3.1*, Hck-Nef inh -4, 14-3-3 Bad PPI 4 and eIF4E 4G PPI -2.
For O=C(Cn1nnc2ccccc2c1=O)NCC1CCC(C(=O)O)CC1 (stereo not drawn) the results were p97 ATPase inh 8, PERK inh 3.2*, Hck-Nef inh 0, 14-3-3 Bad PPI 0, Calb biofilm kill 28 and eIF4E 4G PPI 2.
Screening CCN1CCN(C(=O)C(N)Cc2ccccc2)CC1 (stereo not drawn) returned p97 ATPase inh 6, PERK inh 1, Hck-Nef inh 16, 14-3-3 Bad PPI -9, Calb biofilm kill -5 and eIF4E 4G PPI -4.
`C/C(CC(=O)Nc1ccc(Cl)cc1Cl)=N\NC(=O)c1ccncc1` gave p97 ATPase inh 7, PERK inh 3.1*, Hck-Nef inh 7, 14-3-3 Bad PPI -6, Calb biofilm kill 8 and eIF4E 4G PPI -5.
For CN(C)c1ccc(CNCCC2CCOC(C)(C)C2)cc1 (stereo not drawn) the results were p97 ATPase inh 5, PERK inh 0, Hck-Nef inh -16, 14-3-3 Bad PPI 92* and eIF4E 4G PPI -7.
`CC1=NN(c2ccc(N)cc2)C(=O)C1` gave p97 ATPase inh 11, PERK inh 1, Hck-Nef inh 6, 14-3-3 Bad PPI 69 and eIF4E 4G PPI -3.
O=c1[nH]c(/C=C/c2cccc3ccccc23)nc2ccccc12 was read as p97 ATPase inh -6, PERK inh -1, Hck-Nef inh 40, 14-3-3 Bad PPI 58, Calb biofilm kill 4 and eIF4E 4G PPI 24.
`O=c1c2cn[nH]c2nc(SCc2c(F)cccc2F)n1-c1ccc(Cl)cc1` gave p97 ATPase inh -1, PERK inh 1, Hck-Nef inh 0, 14-3-3 Bad PPI -18, Calb biofilm kill 14 and eIF4E 4G PPI 2.
Screening CCOC(=O)c1c(C)[nH]c(C(=O)COC(=O)c2cnc(C)cn2)c1C returned p97 ATPase inh 1, PERK inh 0, Hck-Nef inh 4, 14-3-3 Bad PPI 80* and eIF4E 4G PPI 1.
Screening Cc1ccc(CNCC2CCCO2)s1 (stereo not drawn) returned p97 ATPase inh 2, PERK inh 1, Hck-Nef inh 2, 14-3-3 Bad PPI 90* and eIF4E 4G PPI 0.
`CN1C(=O)/C(=C/c2coc3ccc(O)cc3c2=O)SC1=S` gave p97 ATPase inh 2, PERK inh 2, Hck-Nef inh 6, 14-3-3 Bad PPI 19, Calb biofilm kill 15 and eIF4E 4G PPI 0.
For N/C(=N\N=C\c1ccc([N+](=O)[O-])cc1)c1nonc1N the results were p97 ATPase inh 3, PERK inh 3.4*, Hck-Nef inh 15, 14-3-3 Bad PPI 5, Calb biofilm kill 13 and eIF4E 4G PPI -10.
Screening CCn1cc([N+](=O)[O-])c(C(=O)Nc2nc3ccc(OC)cc3s2)n1 returned p97 ATPase inh -3, PERK inh 1, Hck-Nef inh 26, 14-3-3 Bad PPI 0, Calb biofilm kill 22 and eIF4E 4G PPI 1.
Screening Cc1ccc(NC(=O)CSc2nnc3ccccn23)cc1S(=O)(=O)N1CCOCC1 returned p97 ATPase inh -1, PERK inh 0, Hck-Nef inh 10, 14-3-3 Bad PPI -3, Calb biofilm kill 11 and eIF4E 4G PPI 2.
c1ccn2c(c1)nc1c2nc2ccccn21 was read as p97 ATPase inh -5, PERK inh 1, Hck-Nef inh 66*, 14-3-3 Bad PPI 15 and eIF4E 4G PPI 5.
For Cn1c(N)c(C(=O)COC(=O)c2ccc([N+](=O)[O-])o2)c(=O)n(C)c1=O the results were p97 ATPase inh 8, PERK inh 1, Hck-Nef inh 5, 14-3-3 Bad PPI 7, Calb biofilm kill 29 and eIF4E 4G PPI 3.
For O=C(O)CSc1c2c(nc3cc(C(=O)N4CCOCC4)ccc13)CCCC2 the results were p97 ATPase inh -5, PERK inh 0, Hck-Nef inh 0, 14-3-3 Bad PPI 82* and eIF4E 4G PPI 5.
COc1ccc(Cn2nnnc2C(c2ccccc2OC)N2CCC(C(N)=O)CC2)cc1 (stereo not drawn) was read as p97 ATPase inh -2, PERK inh 0, Hck-Nef inh 0, 14-3-3 Bad PPI 2 and eIF4E 4G PPI 7.
`COC(=O)C(=N/Nc1ccccc1C(=O)OC)/C(C)=N/O` gave p97 ATPase inh 2, PERK inh -1, Hck-Nef inh 19, 14-3-3 Bad PPI 4, Calb biofilm kill 12 and eIF4E 4G PPI 0.
`CCCC(C)c1nnc(NC(=O)C2CCCO2)s1` (stereo not drawn) gave p97 ATPase inh -1, PERK inh -1, Hck-Nef inh -9, 14-3-3 Bad PPI -15 and eIF4E 4G PPI -6.
Screening CCOC(=O)C1=C(C)NC(=O)NC1c1c(C)nn(-c2ccccc2)c1Cl (stereo not drawn) returned p97 ATPase inh 0, PERK inh 0, Hck-Nef inh -3, 14-3-3 Bad PPI 93* and eIF4E 4G PPI 3.
For Cc1ccc(C2(C(F)(F)F)NC(=O)N3CCN=C3S2)cc1 (stereo not drawn) the results were p97 ATPase inh 0, PERK inh 2.9*, Hck-Nef inh 1, 14-3-3 Bad PPI -10 and eIF4E 4G PPI -1.
For CC(=O)NCc1cn2c(C)csc2n1 the results were p97 ATPase inh 8, PERK inh 1, Hck-Nef inh 7, 14-3-3 Bad PPI 11 and eIF4E 4G PPI 3.
`COc1ccc(N=Cc2c[nH][nH]c2=O)cc1` gave p97 ATPase inh -4, PERK inh 0, Hck-Nef inh 3, 14-3-3 Bad PPI 4 and eIF4E 4G PPI 8.
For Cc1cccc(NC(=S)NC(=O)CCc2ccccc2)c1 the results were p97 ATPase inh -3, PERK inh 0, Hck-Nef inh -1, 14-3-3 Bad PPI 77* and eIF4E 4G PPI -2.
Cc1ccc(C(=O)C(NC(=O)c2ccco2)Nc2sc3c(c2C(N)=O)CCCC3)cc1 (stereo not drawn) was read as p97 ATPase inh 9, PERK inh -1, Hck-Nef inh 8, 14-3-3 Bad PPI 4, Calb biofilm kill 15 and eIF4E 4G PPI -4.
`COc1ccccc1N=c1scc(-c2ccc3c(c2)NC(=O)CO3)n1CC1CCCO1` (stereo not drawn) gave p97 ATPase inh 0, PERK inh -1, Hck-Nef inh 7, 14-3-3 Bad PPI 1 and eIF4E 4G PPI -2.
